Results as given in ChEMBL document CHEMBL4837209, “Synthesis and BK channel-opening activity of 2-amino-1,3-thiazole derivatives” (Bioorg Med Chem Lett, 2021).
Activity calls are given as the source filed them. The rule behind the calls is not given here.

Legend:
[1] = target: Calcium-activated potassium channel subunit alpha-1 (Homo sapiens) (UniProt Q12791); assay: Opening of BK channel in human AD293 cells assessed as relative fluorescence unit at 5 uM by cell-based fluorescence assay relative to control
Calcium-activated potassium channel subunit alpha-1 (Homo sapiens), sequence (Q12791 whole entry): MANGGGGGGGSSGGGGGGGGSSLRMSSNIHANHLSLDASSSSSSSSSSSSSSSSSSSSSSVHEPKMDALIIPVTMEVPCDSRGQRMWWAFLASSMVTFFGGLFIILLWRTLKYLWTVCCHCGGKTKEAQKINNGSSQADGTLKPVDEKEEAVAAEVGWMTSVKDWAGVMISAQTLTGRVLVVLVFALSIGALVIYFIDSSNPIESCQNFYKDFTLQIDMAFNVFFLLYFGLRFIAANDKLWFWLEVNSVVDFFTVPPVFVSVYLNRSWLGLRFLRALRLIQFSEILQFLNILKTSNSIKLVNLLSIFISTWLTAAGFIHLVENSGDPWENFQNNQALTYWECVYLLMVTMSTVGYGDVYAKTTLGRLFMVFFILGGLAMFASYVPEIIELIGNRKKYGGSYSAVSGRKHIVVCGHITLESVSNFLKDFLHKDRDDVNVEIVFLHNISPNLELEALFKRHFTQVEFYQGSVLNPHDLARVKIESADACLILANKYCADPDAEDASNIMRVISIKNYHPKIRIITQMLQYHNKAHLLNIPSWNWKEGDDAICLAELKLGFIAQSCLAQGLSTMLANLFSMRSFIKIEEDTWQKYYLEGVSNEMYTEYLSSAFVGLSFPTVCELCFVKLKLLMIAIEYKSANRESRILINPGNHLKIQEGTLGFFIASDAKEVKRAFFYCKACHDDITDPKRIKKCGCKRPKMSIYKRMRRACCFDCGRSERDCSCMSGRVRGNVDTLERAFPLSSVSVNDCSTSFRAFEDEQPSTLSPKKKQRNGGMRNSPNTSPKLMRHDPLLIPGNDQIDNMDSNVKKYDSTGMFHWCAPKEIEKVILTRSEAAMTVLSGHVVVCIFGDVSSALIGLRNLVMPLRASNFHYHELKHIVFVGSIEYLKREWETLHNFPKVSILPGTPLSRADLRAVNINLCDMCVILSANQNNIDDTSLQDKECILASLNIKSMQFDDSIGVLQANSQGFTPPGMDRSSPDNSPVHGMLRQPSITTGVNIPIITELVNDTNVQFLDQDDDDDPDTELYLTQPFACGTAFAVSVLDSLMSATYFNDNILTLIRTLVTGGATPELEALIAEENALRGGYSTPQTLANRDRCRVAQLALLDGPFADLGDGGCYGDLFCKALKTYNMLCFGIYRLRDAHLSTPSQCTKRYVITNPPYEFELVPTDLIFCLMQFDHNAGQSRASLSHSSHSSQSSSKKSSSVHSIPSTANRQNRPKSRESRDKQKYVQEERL
Procedure, shortened: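 FluxOR Tl⁺-flux assay in AD-293 cells expressing hyperactive mutant BK channels (G803D/N806K). Each fluorescence trace was normalized to its own basal level to give RFU. ΔRFU with compound at 5 μM was expressed versus the drug-free control. DMSO served as negative control and CTBIC at a fixed concentration as positive control. Values are means of at least three separate measurements.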

[2] = target: Calcium-activated potassium channel subunit alpha-1 (Rattus norvegicus) (UniProt Q62976); assay: […] of rat BK calcium channel expressed in Xenopus laevis oocytes assessed as increase in inward current tail at 10 uM at -80 to 200 mV by patch clamp assay; format: cell-based; settings: Oocyte
Calcium-activated potassium channel subunit alpha-1 (Rattus norvegicus), sequence (Q62976 whole entry): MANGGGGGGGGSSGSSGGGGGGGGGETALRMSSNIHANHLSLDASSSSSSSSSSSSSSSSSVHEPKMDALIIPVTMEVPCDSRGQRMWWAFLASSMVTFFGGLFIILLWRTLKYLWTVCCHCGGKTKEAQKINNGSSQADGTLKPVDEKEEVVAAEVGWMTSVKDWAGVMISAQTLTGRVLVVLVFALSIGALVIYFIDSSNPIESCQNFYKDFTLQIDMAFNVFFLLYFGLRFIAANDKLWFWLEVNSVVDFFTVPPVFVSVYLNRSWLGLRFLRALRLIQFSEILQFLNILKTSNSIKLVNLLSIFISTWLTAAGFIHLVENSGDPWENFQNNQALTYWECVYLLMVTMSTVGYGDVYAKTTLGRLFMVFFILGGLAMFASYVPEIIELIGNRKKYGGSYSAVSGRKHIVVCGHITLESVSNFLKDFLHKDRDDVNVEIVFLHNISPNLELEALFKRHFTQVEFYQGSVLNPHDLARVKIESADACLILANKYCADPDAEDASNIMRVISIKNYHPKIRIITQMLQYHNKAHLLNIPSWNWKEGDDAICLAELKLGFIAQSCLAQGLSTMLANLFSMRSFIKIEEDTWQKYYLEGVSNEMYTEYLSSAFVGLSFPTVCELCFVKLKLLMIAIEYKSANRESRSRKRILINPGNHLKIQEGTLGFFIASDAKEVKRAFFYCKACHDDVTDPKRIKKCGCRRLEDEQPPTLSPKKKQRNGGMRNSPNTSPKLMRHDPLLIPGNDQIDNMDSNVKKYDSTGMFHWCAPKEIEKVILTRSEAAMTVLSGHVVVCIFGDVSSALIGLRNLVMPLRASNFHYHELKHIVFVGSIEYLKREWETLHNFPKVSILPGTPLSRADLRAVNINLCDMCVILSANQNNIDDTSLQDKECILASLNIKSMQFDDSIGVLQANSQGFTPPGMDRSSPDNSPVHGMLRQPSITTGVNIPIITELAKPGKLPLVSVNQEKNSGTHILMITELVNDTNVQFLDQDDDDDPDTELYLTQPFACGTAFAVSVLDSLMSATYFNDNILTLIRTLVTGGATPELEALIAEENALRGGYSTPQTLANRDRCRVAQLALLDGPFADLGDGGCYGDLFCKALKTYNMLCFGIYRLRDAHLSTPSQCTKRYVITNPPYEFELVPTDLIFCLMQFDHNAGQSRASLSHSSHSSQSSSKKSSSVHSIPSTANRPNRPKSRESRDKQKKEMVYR
Procedure, shortened: (§1)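 Rat BK α-subunit (Slo1) expressed in Xenopus laevis oocytes. Currents were recorded by gigaohm-seal patch clamp in the outside-out configuration. Macroscopic currents were evoked by voltage pulses from -80 to 200 mV, with and without compound. Student t-test was used.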

[3] = target: Calcium-activated potassium channel subunit alpha-1 (Rattus norvegicus) (UniProt Q62976); assay: […] of rat BK calcium channel expressed in Xenopus laevis oocytes assessed as maximum conductance at 10 uM at -80 to 200 mV by patch clamp assay relative to control; format: cell-based; settings: Oocyte; procedure, shortened: as §1
[4] = target: Calcium-activated potassium channel subunit alpha-1 (Rattus norvegicus) (UniProt Q62976); assay: […] of rat BK calcium channel expressed in Xenopus laevis oocytes assessed as V1/2 at 10 uM at -80 to 200 mV by patch clamp assay; format: cell-based; settings: Oocyte; procedure, shortened: as §1
[5] = target: Calcium-activated potassium channel subunit alpha-1 (Homo sapiens) (UniProt Q12791); assay: […] of BK calcium channel in human AD293 cells assessed as relative fluorescence unit at 1 to 30 uM in presence of 1 uM paxilline by cell-based fluorescence assay; settings: dose 1-30 µM
Procedure, shortened: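 FluxOR Tl⁺-flux fluorescence in AD-293 cells expressing G803D/N806K mutant BK channels. Compounds were tested at 1–30 μM, alone and co-applied with 1 μM paxilline to confirm the BK dependence of the signal. Signals were normalized to the basal level of each trace. Student t-test was used.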

[6] = target: Calcium-activated potassium channel subunit alpha-1 (Homo sapiens) (UniProt Q12791); assay: Opening of BK channel in human AD293 cells assessed as relative fluorescence unit by cell-based fluorescence assay; settings: dose 1-30 µM
[7] = target: Calcium-activated potassium channel subunit alpha-1 (Rattus norvegicus) (UniProt Q62976); assay: […] of rat BK calcium channel expressed in Xenopus laevis oocytes assessed as increase in outward current tail at 10 uM at -80 to 200 mV by patch clamp assay; format: cell-based; settings: Oocyte; procedure, shortened: as §1
[8] = target: Calcium-activated potassium channel subunit alpha-1 (Rattus norvegicus) (UniProt Q62976); assay: […] of rat BK calcium channel expressed in Xenopus laevis oocytes assessed as G-V shift toward more negative voltage at 10 uM at -80 to 200 mV by patch clamp assay; format: cell-based; settings: Oocyte; procedure, shortened: as §1

Row | Compound | RFU [1] | further results
1 | Nc1ncc(Cc2ccccc2Cl)s1 | 1.13 | 
2 | Cc1cccc(Cc2cnc(N)s2)c1 | 1.27 | 
3 | CC(=O)Nc1ncc(Cc2ccc(Br)cc2)s1 | 1.14 | 
4 | Nc1ncc(Cc2ccc(C(F)(F)F)cc2)s1 | 2.1 | Activity [2]: Active; fold change (FC) [3]: 1.3; V1/2 [4]: 24.5 mV; inhibition [5]: Active; inhibition [6]: Dose-Dependent Effect; Activity [7]: Active; Activity [8]: Active
5 | Nc1ncc(Cc2ccc(Br)cc2)s1 | 1.85 | 
6 | Nc1ncc(Cc2ccc(Cl)cc2)s1 | 1.59 | 
7 | Nc1ncc(Cc2ccc([N+](=O)[O-])cc2)s1 | 0.94 | 
8 | Nc1ncc(Cc2cccnc2)s1 | 1.08 | 
9 | Nc1ncc(Cc2ccccc2C(F)(F)F)s1 | 1.07 | 
10 | Nc1ncc(Cc2ccccc2Br)s1 | 2.67 | Activity [2]: Active; fold change (FC) [3]: 1.4; V1/2 [4]: 23.4 mV; inhibition [5]: Active; inhibition [6]: Dose-Dependent Effect; Activity [7]: Active; Activity [8]: Active
11 | COc1ccccc1Cc1cnc(N)s1 | 0.94 | 
12 | O=C(O)c1ccc(Cl)c2c1[nH]c1c3ccc(C(F)(F)F)cc3oc12 | 3.3 | 
13 | Cc1ccccc1Cc1cnc(N)s1 | 1.37 | 
14 | Nc1ncc(Cc2cccc(Cl)c2)s1 | 1.51 | 
15 | COc1cccc(Cc2cnc(N)s2)c1 | 1.02 | 
16 | Nc1ncc(C(=O)c2ccc(Br)cc2)s1 | 0.94 | 
17 | N#Cc1cccc(Cc2cnc(N)s2)c1 | 1 | 
18 | Nc1ncc(Cc2cccc(C(F)(F)F)c2)s1 | 1.22 | 
19 | O=C(CCl)Nc1ncc(Cc2ccc(Br)cc2)s1 | 0.94 | 
20 | Nc1ncc(Cc2cccc(Br)c2)s1 | 1.37 | 
21 | N#Cc1ccccc1Cc1cnc(N)s1 | 1.06 | 
22 | COc1ccc(Cc2cnc(N)s2)cc1 | 1.02 | 
23 | Nc1ncc(C(=O)c2ccc(C(F)(F)F)cc2)s1 | 1.08 | 
24 | Nc1ncc(Cc2ccncc2)s1 | 1.11 | 
25 | COc1cc(Cc2cnc(N)s2)cc(C(F)(F)F)c1 | 0.97 | 
26 | Cc1ccc(Cc2cnc(N)s2)cc1 | 1.11 | 
27 | N#Cc1ccc(Cc2cnc(N)s2)cc1 | 1.21 | 
